Marks after values point to notes of the source that are not given here.
Assays:
[1] = Plasma pharmacokinetics of TSU-68 in phase I patients; format: in vivo, human; conditions: for AUC(0-t): 500 mg/m2, AUC0–t; for AUC(0-t) / Cmax / Tmax: b.i.d. after meal; for Cmax: 500 mg/m2, C max; for half-life: 500 mg/m2, T 1/2, b.i.d. after meal; for Tmax: 500 mg/m2, T max
[2] = Urinary excretion of TSU-68; format: in vivo, human; conditions: all dose levels
How it was run: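 Urine was collected in 0–12 h (b.i.d.) or 0–6/0–12 h (t.i.d.) intervals after selected doses, plus pre-dose and up to 24 h after the final sampled dose. Drug was measured by validated HPLC-UV (LLOQ 0.1 μg/ml), and excretion was expressed as % of dose.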

solid tumors = experiment: Antitumor effect; format: in vivo, human
plasma VEGF = experiment: Angiogenesis-related factor: plasma VEGF; format: in vivo, human
How it was run: (§1)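 Plasma and urine were collected from patients before treatment and after day 8 and day 28 of oral test compound dosing, and analysed at a central commercial laboratory. ELISA kits were used for human VEGF (plasma and urine), ELAM-1, VCAM-1 and soluble t-PA. Soluble PAI-1 was measured by latex photometric immunoassay. Values are reported as median (range) per time point.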

urinary VEGF = experiment: Angiogenesis-related factor: urinary VEGF; format: in vivo, human
How it was run: as §1

ELAM-1 = experiment: Angiogenesis-related factor: ELAM-1; format: in vivo, human
How it was run: as §1

PAI-1 = experiment: Angiogenesis-related factor: PAI-1; format: in vivo, human
How it was run: as §1

VCAM-1 = experiment: Angiogenesis-related factor: VCAM-1; format: in vivo, human
How it was run: as §1

[3] = tested on: liver cytochrome P450, CYP1A1/2; conditions: non-clinical studies; cited from earlier work
[4] = tested on: patients with advanced solid tumors; conditions: b.i.d., between-meal conditions; cited from earlier work
[5] = human, plasma, oral, 1st dose, 500 mg/m^2, n=3, mean ± SD
[6] = human, plasma, oral, 56th dose, 500 mg/m^2, n=3, mean ± SD
[7] = human, plasma, oral, 3rd dose, 500 mg/m^2, n=3, mean ± SD
[8] = PD patients (13 pts.), Wilcoxon signed rank-sum test

Compound `Cc1[nH]c(/C=C2\C(=O)Nc3ccccc32)c(C)c1CCC(=O)O` [TSU-68, (Z)-5-[(1,2-dihydro-2-oxo-3H-indol-3-ylidene)methyl]-2,4-dimethyl-1H-pyrrole-3-propanoic acid] has an AUC(0-t) [1, 5] of 103000 ± 45600 ng·h/mL, an AUC(0-t) [1, 6] of 43200 ± 18700 ng·h/mL and a Cmax [1, 5] of 22500 ± 10000 ng/mL. For the same compound, the Cmax [1, 7] was 8790 ± 2920 ng/mL, the Cmax [1, 6] was 7510 ± 3460 ng/mL and the half-life [1, 5] was 2.35 ± 0.599 h. It also gave a half-life [1, 7] of 3.33 ± 1.16 h, a half-life ([1]; human, plasma, oral, 56th dose, 500 mg/m^2, N = 1) of 1.82 h and a Tmax [1, 5] of 4 ± 1.73 h. The Tmax [1, 7] was 4.33 ± 1.53 h, the Tmax [1, 6] was 3.17 ± 1.44 h and the AUC ([1]; human, plasma, oral, 500 mg/m^2 b.i.d., AUC Day 28, Pt 11, Colon ca., b.i.d. 500 mg/m^2 (1,600 mg/day)) was 44600 ng·h/mL. For the same compound, the “T 1/2” value ([1]; t.i.d. after meal, 84th dose, 200 mg/m^2, N = 5, mean ± SD) was 4.773 ± 2.221^e h, the “AUC0–t” value ([1]; t.i.d. after meal, 84th dose, 200 mg/m^2, n=6, mean ± SD) was 24.75 ± 13.69 h and the “Urinary excretion of TSU-68” value [2] was “below 1 % of dose”. The NC patients (solid tumors; 10/23 evaluable patients) was 43.5%, the Tumor control rate (solid tumors; 10/23 patients) was 43.5% and the PR patient (solid tumors; 23 evaluable patients) was “not found”. The “TTP (time to progression)” value (solid tumors; Pt 1, Cervical ca., b.i.d. 200 mg/m^2 (800 mg/day)) was 162 days, the “TTP (time to progression)” value (solid tumors; Pt 2, NSCLC, b.i.d. 200 mg/m^2 (800 mg/day)) was 64 days and the “TTP (time to progression)” value (solid tumors; Pt 4, SCLC, b.i.d. 400 mg/m^2 (1,200 mg/day)) was at least 29 days. The “TTP (time to progression)” value (solid tumors; Pt 8, Cholecystis ca., b.i.d. 400 mg/m^2 (1,200 mg/day)) was 61 days, the “TTP (time to progression)” value (solid tumors; Pt 9, NSCLC, b.i.d. 400 mg/m^2 (1,200 mg/day)) was at least 29 days and the “TTP (time to progression)” value (solid tumors; Pt 14, Soft tissue sa., t.i.d. 200 mg/m^2 (600 mg/day)) was at least 254 days. For the same compound, the “TTP (time to progression)” value (solid tumors; Pt 17, NSCLC, t.i.d. 200 mg/m^2 (1,200 mg/day)) was 65 days, the “TTP (time to progression)” value (solid tumors; Pt 19, NSCLC, t.i.d. 400 mg/m^2 (2,400 mg/day)) was at least 28 days and the “TTP (time to progression)” value (solid tumors; Pt 20, Colon ca., t.i.d. 400 mg/m^2 (1,800 mg/day)) was at least 217 days. For the same compound, the “TTP (time to progression)” value (solid tumors; Pt 23, Colon ca., t.i.d. 400 mg/m^2 (1,800 mg/day)) was at least 28 days, the Median survival period (solid tumors; all dose levels) was 218 days and the “Median time to progression” value (solid tumors; all dose levels) was 28 days. The “Change of plasma VEGF at day 28 compared to baseline” value (plasma VEGF; [8]) was “significantly increasing”, the “Plasma VEGF, median” value (plasma VEGF; day 8, 23 patients) was 55 pg/mL and the “Plasma VEGF, range” value (plasma VEGF; day 8, 23 patients) was under 31 to 278 pg/mL. For the same compound, the “Plasma VEGF, median” value (plasma VEGF; day 28, 22 patients) was 63 pg/mL, the “Plasma VEGF, range” value (plasma VEGF; day 28, 22 patients) was under 31 to 270 pg/mL and the “Urinary VEGF, median” value (urinary VEGF; day 8, 23 patients) was 144 pg/mL. For the same compound, the “Urinary VEGF, range” value (urinary VEGF; day 8, 23 patients) was under 31 to 1210 pg/mL, the “Urinary VEGF, median” value (urinary VEGF; day 28, 22 patients) was 162.5 pg/mL and the “Urinary VEGF, range” value (urinary VEGF; day 28, 22 patients) was 68 to 730 pg/mL. For the same compound, the “ELAM-1, median” value (ELAM-1; day 8, 23 patients) was 50 ng/mL, the “ELAM-1, range” value (ELAM-1; day 8, 23 patients) was 13 to 136 ng/mL and the “ELAM-1, median” value (ELAM-1; day 28, 22 patients) was 45.5 ng/mL. For the same compound, the “ELAM-1, range” value (ELAM-1; day 28, 22 patients) was 17 to 114 ng/mL, the “Change of PAI-1 at day 28 compared to baseline” value (PAI-1; [8]) was “significantly increasing” and the “PAI-1, median” value (PAI-1; day 8, 23 patients) was 28 ng/mL. For the same compound, the “PAI-1, range” value (PAI-1; day 8, 23 patients) was 11 to 92 ng/mL, the “PAI-1, median” value (PAI-1; day 28, 22 patients) was 31 ng/mL and the “PAI-1, range” value (PAI-1; day 28, 22 patients) was 11 to 120 ng/mL. The “VCAM-1, median” value (VCAM-1; day 8, 23 patients) was 562 ng/mL, the “VCAM-1, range” value (VCAM-1; day 8, 23 patients) was 303–1,140 ng/ml and the “VCAM-1, median” value (VCAM-1; day 28, 22 patients) was 545.5 ng/mL. The “VCAM-1, range” value (VCAM-1; day 28, 22 patients) was 355 to 988 ng/mL, the “Effect on liver cytochrome P450, CYP1A1/2 involved in its own metabolism” value [3] was “induction” and the Recommended dosage [4] was at most 800 mg/m^2.
